Results published in PMC6492960 (Oncoimmunology, 2019).

Key:
HLA-DP4 = conditions: cited from earlier work
[1] = tested on: splenocytes of immunised HLA-DR4 transgenic mice; test: Epitope mapping, HLA-DR4 transgenic mice; format: cell-based, mouse; conditions: Supplementary Figure 3
[2] = tested on: splenocytes of immunised HLA-DP4 transgenic mice (IFNγ); format: cell-based, mouse; conditions: anti-CD4 20 µg/ml, 15 min prior to peptide
How it was run: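 HLA-A2.1/HLA-DP4/hCD4 transgenic mice (8–12 weeks) immunised s.c. at tail base on days 0, 7 and 14 with 25 µg peptide in PBS emulsified with CpG ODN 1826 and MPLA (5 µg each). Spleens taken day 20. Splenocytes (5 × 10^5/well) given anti-CD4 GK1.5 before 10µg/ml peptide; quadruplicate wells, 40 h, 37°C, 5% CO2. LPS positive control. Spots counted automatically.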

[3] = tested on: TCR α and β chain CDR3 of CD4+ CFSE^high and CFSE^low cells; test: TCR α and β CDR3 repertoire diversity of sorted CD4+ CFSE high/low cells; design: species or system human; conditions: for Diversity Index (D50) TRA / Diversity Index (D50) TRB: day 10, non-normalised
How it was run: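 CD25-depleted human PBMCs were labelled with 5µM CFSE for 5 min at room temperature and cultured at 1.5-2x10^6/ml with 10μg/ml citrullinated peptide or vehicle. On day 10 they were stained for CD4/CD8 and sorted into CD4+ CFSEhigh and CFSElow populations. RNA then went through RT-PCR, ARM-PCR with human TCR α/β primers, and NGS bulk sequencing. D50 is the percentage of clones accounting for the cumulative 50% of CDR3 counts.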

[4] = molecular target: HLA-DP4 (HLA-DPA*0103 α chain / HLA-DPB*0401 β chain) (human); test: ELISA
[5] = donor BD0008, CD4+ CFSE^High (non-proliferating)
[6] = donor BD0008, CD4+ CFSE^Low (proliferating)
[7] = donor BD0011, CD4+ CFSE^High (non-proliferating)
[8] = donor BD0011, CD4+ CFSE^Low (proliferating)

Substance: NQDFTN-cit-INKLKNS [fibrinogen]
- binding to HLA-DP4 (literature) (HLA-DP4): not to bind to HLA-DP4

Substance: VIGMDVAASEFF-cit-SG [Enolase 241-255 cit]
- shorter epitope mapping in HLA-DR4 transgenic mice [1]: consistent with findings in the HLA-DR4 transgenic mice mapping shorter peptide sequences

Substance: VIGMDVAASEFF-cit-SGKYDLD [Enolase 241-260 cit]
- IFNγ ELISpot response in presence of CD4 blocking antibody [2]: Responses were lost

Substance: cit-SYVTTST-cit-TYSLGSAL-cit-PSTS [Vimentin 28-49 cit]
- Diversity Index (D50) TRA [3, 5]: 12.8
- Diversity Index (D50) TRB [3, 5]: 17
- Diversity Index (D50) TRA [3, 6]: 0.4
- Diversity Index (D50) TRB [3, 6]: 0.2
- TCR clonality of responding CD4 T cells ([3]; donor BD0008, compared with non-proliferating CD4 population): a bias of TCR Vβ and Vα sequences among CD4+ proliferating cells (CFSE^low)
- IFNγ ELISpot response in presence of CD4 blocking antibody [2]: Responses were lost

Substance: LPNFSSLNL-cit-ETNLDSLPL [Vimentin 415-433 cit]
- Diversity Index (D50) TRA [3, 7]: 9.9
- Diversity Index (D50) TRB [3, 7]: 5.9
- Diversity Index (D50) TRA [3, 8]: 0.7
- Diversity Index (D50) TRB [3, 8]: 0.5
- TCR clonality of responding CD4 T cells ([3]; donor BD0011, compared with non-proliferating CD4 population): a bias of TCR Vβ and Vα sequences among CD4+ proliferating cells (CFSE^low)
- IFNγ ELISpot response in presence of CD4 blocking antibody [2]: Responses were lost

Substance: FSSLNL-cit-ETNLDSL [Vimentin 418-431 cit]
- shorter epitope mapping in HLA-DR4 transgenic mice [1]: consistent with findings in the HLA-DR4 transgenic mice mapping shorter peptide sequences

Substance: non-biotinylated Hepatitis B surface antigen aa 181–193 peptide
- percent inhibition of the binding of the biotinylated Hepatitis B peptide [4]: 50%

Substance: cit-SYVTTST-cit-TYSLGS [Vimentin 28-42 cit]
- shorter epitope mapping in HLA-DR4 transgenic mice [1]: consistent with findings in the HLA-DR4 transgenic mice mapping shorter peptide sequences

Substance: LQYM-cit-ADQAAGGLR [collagen II]
- binding to HLA-DP4 (literature) (HLA-DP4): not to bind to HLA-DP4
